{"source": "ChEMBL document CHEMBL4152390", "about": "“Discovery of the First-in-Class Dual Histone Deacetylase-Proteasome Inhibitor” (J Med Chem, 2018)", "key": {"SEM cells [1]": {"system": "SEM cells", "assay": "Inhibition of HDAC6/chymotrypsin-like activity of 20S proteasome in human SEM cells assessed as increase in HSP70 protein expression at 0.1 to 10 uM after 18 hrs by Western blot assay", "format": "cell-based", "method_in_brief": "(§1)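 Cells treated 18 h at indicated concentrations; lysates analysed by western blot for heat shock (Grp94, HSP70, HSP40, HSP27), UPR (BIP, ATF4, ATF6, pJNK) and autophagy (LC3B, p62) proteins.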"}, "SEM cells [2]": {"system": "SEM cells", "assay": "Inhibition of HDAC6/chymotrypsin-like activity of 20S proteasome in human SEM cells assessed as increase in Grp94 protein expression at 0.1 to 10 uM after 18 hrs by Western blot assay", "format": "cell-based", "method_in_brief": "as §1"}, "[3]": {"molecular_target": "T1, Proteasome Macropain subunit MB1 (Homo sapiens, UniProt P28074)", "T1 sequence (P28074 whole entry)": "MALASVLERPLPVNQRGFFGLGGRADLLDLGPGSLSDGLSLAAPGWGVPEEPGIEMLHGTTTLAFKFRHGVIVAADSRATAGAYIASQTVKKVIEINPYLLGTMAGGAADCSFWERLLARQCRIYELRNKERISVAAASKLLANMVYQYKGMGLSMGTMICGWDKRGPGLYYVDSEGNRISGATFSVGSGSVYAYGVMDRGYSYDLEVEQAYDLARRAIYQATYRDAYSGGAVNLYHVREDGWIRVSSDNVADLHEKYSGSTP", "assay": "Inhibition of chymotrypsin-like activity of 20S proteasome in human HL60 cells using Suc-LLVY aminoluciferin as substrate after 2 hrs by proteasome-Glo assay", "format": "cell-based"}, "SEM cells [4]": {"system": "SEM cells", "assay": "Inhibition of HDAC6/chymotrypsin-like activity of 20S proteasome in human SEM cells assessed as decrease in aggresome accumulation at IC50 to 2 times IC50 after 18 hrs by fluorescence microscopic method", "format": "cell-based", "method_in_brief": "(§2)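 Cells treated 18 h, then stained with a proteostat aggresome dye plus DNA stain. Imaged by fluorescence microscopy (63X objective) or analysed by FACS, with aggresome propensity factor from relative mean fluorescence intensity.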"}, "SEM cells [5]": {"system": "SEM cells", "assay": "Induction of early differentiation of human SEM cells assessed as increase in CD14 expression at IC50 to 2 times IC50 after 72 hrs by FACS analysis", "format": "functional, cell-based", "method_in_brief": "(§3)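 Surface CD11b and CD14 measured by FACS using fluorochrome-coupled monoclonal antibodies with matched isotype controls, after treatment in liquid medium.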"}, "SEM cells [6]": {"system": "SEM cells", "assay": "Inhibition of HDAC6/chymotrypsin-like activity of 20S proteasome in human SEM cells assessed as decrease in aggresome accumulation at IC50 to 2 times IC50 after 18 hrs by FACS analysis", "format": "cell-based", "method_in_brief": "as §2"}, "SEM cells [7]": {"system": "SEM cells", "assay": "Inhibition of HDAC6/chymotrypsin-like activity of 20S proteasome in human SEM cells assessed as increase in BIP protein expression at 0.1 to 10 uM after 18 hrs by Western blot assay", "format": "cell-based", "method_in_brief": "as §1"}, "SEM cells [8]": {"system": "SEM cells", "assay": "Reduction of colony forming capacity of human SEM cells at IC50 to 2 times IC50 after 48 hrs", "format": "functional, cell-based", "method_in_brief": "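SEM cells pretreated in liquid medium (methods: 24 h; legend: 48 h), then plated in semisolid methylcellulose-based medium containing compound or control; colonies counted after 14 days.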"}, "KCL-22": {"system": "KCL-22", "assay": "Cytotoxicity against human KCL22 cells after 72 hrs by CellTiter-Glo luminescent cell viability assay", "format": "functional, cell-based", "details": "KCL-22, 72 h", "method_in_brief": "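Inhibitors dispensed in increasing concentrations (50 nM–25 μM) and cells exposed 72 h. Viability read by ATP-dependent luminescence (CellTiter-Glo). Raw data normalized to controls. IC50 obtained by sigmoid dose–response fit with non-linear regression.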"}, "SEM cells [9]": {"system": "SEM cells", "assay": "Inhibition of HDAC6/chymotrypsin-like activity of 20S proteasome in human SEM cells assessed as increase in p62 protein expression at 0.1 to 10 uM after 18 hrs by Western blot assay", "format": "cell-based", "method_in_brief": "as §1"}, "[10]": {"assay": "Cytotoxicity against human BCP-ALL cells derived from patient 4 after 72 hrs by CellTiter-Glo luminescent cell viability assay", "format": "functional, cell-based"}, "[11]": {"molecular_target": "T1, Proteasome Macropain subunit MB1", "assay": "Inhibition of chymotrypsin-like activity of 20S proteasome in imatinib-resistant human SUP-B15 cells using Suc-LLVY aminoluciferin as substrate after 2 hrs by proteasome-Glo assay", "format": "cell-based"}, "SEM cells [12]": {"system": "SEM cells", "assay": "Inhibition of HDAC6/chymotrypsin-like activity of 20S proteasome in human SEM cells assessed as increase in HSP27 protein expression at 0.1 to 10 uM after 18 hrs by Western blot assay", "format": "cell-based", "method_in_brief": "as §1"}, "SEM cells [13]": {"system": "SEM cells", "assay": "Inhibition of HDAC6/chymotrypsin-like activity of 20S proteasome in human SEM cells assessed as increase in LC3B protein expression at 0.1 to 10 uM after 18 hrs by Western blot assay", "format": "cell-based", "method_in_brief": "as §1"}, "PBMC": {"system": "PBMC", "assay": "cells", "format": "ADME, cell-based", "details": "Homo sapiens, 72 h"}, "Histone deacetylase 2": {"molecular_target": "Histone deacetylase 2 (Homo sapiens, UniProt Q92769)", "sequence (Q92769 whole entry)": "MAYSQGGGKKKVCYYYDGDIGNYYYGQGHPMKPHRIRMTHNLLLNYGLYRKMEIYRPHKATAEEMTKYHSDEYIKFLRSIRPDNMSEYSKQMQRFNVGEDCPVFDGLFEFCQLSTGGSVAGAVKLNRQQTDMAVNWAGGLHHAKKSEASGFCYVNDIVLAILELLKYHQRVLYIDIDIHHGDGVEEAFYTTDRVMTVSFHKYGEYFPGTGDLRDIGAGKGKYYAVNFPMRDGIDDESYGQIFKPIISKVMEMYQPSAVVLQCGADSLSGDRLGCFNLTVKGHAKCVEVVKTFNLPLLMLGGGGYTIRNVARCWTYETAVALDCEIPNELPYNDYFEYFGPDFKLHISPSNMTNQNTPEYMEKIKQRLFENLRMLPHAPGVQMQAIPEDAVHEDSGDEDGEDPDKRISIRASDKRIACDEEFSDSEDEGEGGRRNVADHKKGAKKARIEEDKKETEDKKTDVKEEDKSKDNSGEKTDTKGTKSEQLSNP", "assay": "Inhibition of C-terminal GST-tagged recombinant human HDAC2 expressed in baculovirus infected insect cells using RHKK(Ac)AMC as substrate by fluorescence-based assay"}, "[14]": {"molecular_target": "T2, Proteasome component C5 (Homo sapiens) (UniProt P20618)", "T2 sequence (whole entry)": "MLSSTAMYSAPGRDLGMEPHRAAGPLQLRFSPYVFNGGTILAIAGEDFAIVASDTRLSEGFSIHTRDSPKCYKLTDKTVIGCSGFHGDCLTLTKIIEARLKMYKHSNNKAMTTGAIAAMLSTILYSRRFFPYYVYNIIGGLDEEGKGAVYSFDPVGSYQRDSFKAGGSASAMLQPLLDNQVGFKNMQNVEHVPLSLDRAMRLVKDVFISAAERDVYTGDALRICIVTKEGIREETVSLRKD", "assay": "Inhibition of caspase-like activity of 20S proteasome in human SEM cells at 4 nM to 25 uM using Z-nLPnLD-aminoluciferin as substrate after 2 hrs by proteasome-Glo assay", "format": "cell-based"}, "SEM cells [15]": {"system": "SEM cells", "assay": "Induction of early differentiation of human SEM cells assessed as increase in CD11b expression at IC50 to 2 times IC50 after 72 hrs by FACS analysis", "format": "functional, cell-based", "method_in_brief": "as §3"}}, "note": "Calls of active or inactive are those of the source. The calls are words filed in the database; no cut-off is given here.", "data": [{"molecule": "C[C@H](NC(=O)[C@H](CC(=O)NCC(C)(C)C)NC(=O)c1ccc(C(=O)NO)cc1)C(=O)NCc1ccccc1", "values": [{"measurement": "inhibition", "setting": "SEM cells [1]", "result": "Active"}, {"measurement": "inhibition", "setting": "SEM cells [2]", "result": "Active"}, {"measurement": "IC50", "setting": "[3]", "result": 260, "unit": "nM"}, {"measurement": "inhibition", "setting": "SEM cells [4]", "result": "Active"}, {"measurement": "Activity", "setting": "SEM cells [5]", "result": "Active"}, {"measurement": "inhibition", "setting": "SEM cells [6]", "result": "Active"}, {"measurement": "inhibition", "setting": "SEM cells [7]", "result": "Active"}, {"measurement": "Activity", "setting": "SEM cells [8]", "result": "Active"}, {"measurement": "IC50", "setting": "KCL-22", "result": 3.14, "unit": "µM"}, {"measurement": "inhibition", "setting": "SEM cells [9]", "result": "Active"}, {"measurement": "IC50", "setting": "[10]", "result": 1510, "unit": "nM"}, {"measurement": "IC50", "setting": "[11]", "result": 820, "unit": "nM"}, {"measurement": "inhibition", "setting": "SEM cells [12]", "result": "Active"}, {"measurement": "inhibition", "setting": "SEM cells [13]", "result": "Active"}, {"measurement": "IC50", "setting": "PBMC", "result": "> 25", "unit": "µM"}, {"measurement": "IC50", "setting": "Histone deacetylase 2", "result": 18, "unit": "µM"}, {"measurement": "inhibition", "setting": "[14]", "result": "inactive"}, {"measurement": "Activity", "setting": "SEM cells [15]", "result": "Active"}]}]}
